GALR2 blocker = antagonists of human galanin receptor 2 (GALR2). O43603. GALR2-expressing cells, antagonist mode. inhibition, % at 4 µM. 140,000 compounds, 0.39% hits. AID 828; in the data active = inhibition above about 27%;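 note: cells stimulated with galanin 1-16 at roughly its EC80; 0% = agonist challenge control and 100% = basal control without agonist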
Target sequence (O43603 whole entry, looked up): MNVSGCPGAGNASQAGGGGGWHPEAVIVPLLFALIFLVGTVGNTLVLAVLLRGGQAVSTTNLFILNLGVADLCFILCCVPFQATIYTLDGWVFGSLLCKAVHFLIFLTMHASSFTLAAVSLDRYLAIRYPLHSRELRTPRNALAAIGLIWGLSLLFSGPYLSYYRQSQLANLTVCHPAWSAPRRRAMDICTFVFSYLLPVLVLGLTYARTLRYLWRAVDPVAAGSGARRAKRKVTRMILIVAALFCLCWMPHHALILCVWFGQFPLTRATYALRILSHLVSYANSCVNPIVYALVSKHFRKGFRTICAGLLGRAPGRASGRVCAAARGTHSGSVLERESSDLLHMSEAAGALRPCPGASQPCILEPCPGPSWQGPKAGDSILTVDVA
EphB4 antag = EphB4-ephrin-B2 interaction antagonism. P54760. EphB4 LBD / TNYL-RAW-Alexa532 peptide, fluorescence polarization. inhibition, % at 7 µM. 97,000 compounds, 0.15% hits. AID 720;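 active = inhibition above the screen-wide mean inhibition plus 3 SD, cut at about 15% in these data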;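 note: 0% = DMSO wells and 100% = excess unlabeled TNYL-RAW peptide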
GALR2 ag = agonists of human galanin receptor 2 (GALR2) | O43603 | GALR2-expressing cells, agonist activation read-out | activation, % (test concentration not listed) | 140,000 compounds, 0.48% hits | AID 803; in the data active = activation above about 5%, passing the limit was not always enough;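 note: 0% = vehicle buffer wells and 100% = reference agonist at full effect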
S1P2 antag = S1P2 (human) receptor antagonism; cell-based S1P2 antagonist assay, inhibition at 5 uM; inhibition, % at 5 µM; 97,000 compounds, 0.21% hits; AID 736; in the data active = inhibition above about 45%;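 note: CRE beta-lactamase reporter cells expressing human S1P2 stimulated with S1P; 0% = agonist at EC80 alone and 100% = agonist plus reference antagonist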
S1P2 ag = activates the human S1P2 receptor. 97,000 compounds, 0.46% hits. activation, % at 4.5 µM. S1P2-expressing cell line, agonist reporter read-out. O95136. AID 729; in the data active = activation above about 16%;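 note: 0% = vehicle low control and 100% = maximal reference agonist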
HIV Rev-RRE inh = HIV Rev-RRE protein-RNA interaction inhibition. Rev peptide-RRE RNA binding, FRET. inhibition, % at 8 µM. 97,000 compounds, 0.79% hits. AID 704;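 active = inhibition above the screen-wide mean plus 3 SD, cut at about 35% in these data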;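 note: 0% = median DMSO wells and 100% = median Neomycin B control wells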
Target sequence (P05866 whole entry, looked up): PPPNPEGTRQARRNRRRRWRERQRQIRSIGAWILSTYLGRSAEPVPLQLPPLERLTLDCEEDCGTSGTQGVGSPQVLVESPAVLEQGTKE
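Test system: Cy5-tagged RRE RNA duplex with fluorescein-tagged Rev peptide | Read-out: % inhibition of FRET ratio versus controls | Probe or stimulus: Labelled Rev peptide | Incubation: 5 min RNA-compound premix plus 15 min binding step, 25 °C | Technique: FRET fluorescence readout | Benchmarks: DMSO low control, neomycin B high control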
* hit, by the source's call; x = no result given; [ ] = remark or other dose. Rows were chosen to be rich in hits. Some 1.7% of all compounds tested hit in one or more screens of this group.

SMILES	GALR2 blocker	EphB4 antag	GALR2 ag	S1P2 antag	S1P2 ag	HIV Rev-RRE inh
CN1CCN(S(=O)(=O)c2cc([N+](=O)[O-])ccc2N/N=C/c2ccc(Cl)cc2)CC1	4.3	x	-0.1	x	x	x
COc1ccc(N(C)S(=O)(=O)c2cccc(C(=O)Nc3ccc(-n4cnnn4)cc3)c2)cc1	7.8	-0.9	-4.1	30.9	-11.2	12.4
Cn1cc(C(=O)NCN2CCCCC2)c2ccccc21	9.2	-0.9	-2.8	-5.1	-11.3	5.7
CC(=O)NCCN=Cc1sc2ccccc2c1O	15.2	-5.5	-1.8	0.3	-6.7	5.0
COc1cc(/C=N/c2oc(-c3ccccc3)cc2C#N)ccc1O	6.5	4.0	-0.4	15.9	-4.8	39.8*
COc1ccc2nc(Nc3nc4cc5c(cc4s3)OCO5)sc2c1	-5.8	x	6.8*	x	x	x
C=CCC(=O)OCC(=O)Nc1ccc(Oc2ccccc2)cc1	3.9	-2.0	-2.5	2.5	-5.5	1.2
Cc1ccccc1Cn1nc(C)c(NC(=O)/C=C/c2cnn(C)c2)c1C	6.2	x	-0.7	x	x	x
Cc1cccc(-n2c(N)c(-c3nc4ccccc4n3C)c3nc4ccccc4nc32)c1	10.6	x	0.4	x	x	x
COc1ccc(/C=N/Nc2ccc([N+](=O)[O-])cc2)cc1Cn1cc([N+](=O)[O-])cn1	-9.4	-4.3	-0.6	34.4	-1.3	54.0*
CN1C(=O)S/C(=C/c2cccnc2)C1=O	-1.3	18.5*	-1.2	12.0	-5.7	8.5
COCCOc1cc(-n2ccnc2SC)c(Cl)cc1Cl	3.5	-1.7	-0.9	15.1	-3.7	12.0
CCCN1C(=O)/C(=C/c2c(NCCCOC(C)C)nc3c(C)cccn3c2=O)SC1=S	14.6	1.6	-2.6	-8.8	-3.4	93.7*[fluorescence artefact?]
COc1ccccc1C(=O)N1CCCN(C(=O)c2ccccc2OC)CC1	-8.7	-10.2	-0.3	4.2	37.3*	-1.2
O=C(Nc1ccc(Oc2ccccc2)cc1)C1CCCN(c2ncccn2)C1 (stereo not drawn)	3.8	0.5	-1.4	2.9	-4.3	0.4
COc1cccc(-c2cc(C(F)(F)F)nc(N3CCC(C)CC3)n2)c1	-9.4	1.3	-1.9	11.8	-4.3	40.6*
O=C(c1ccccc1)N1CCN2C(=O)c3ccccc3C12c1ccc(Cl)cc1 (stereo not drawn)	3.2	-4.8	-1.6	-3.9	-8.8	8.9
NS(=O)(=O)c1ccc(N2N=C(c3ccc(Br)cc3)CC2c2ccc(F)cc2)cc1 (stereo not drawn)	-38.1	-0.8	155.9*	-114.7	161.0*	6.0
COc1cccc(C2CC3(CC(C)(C)NC(=S)N3)Oc3cc(O)ccc32)c1 (stereo not drawn)	1.3	x	0.3	x	x	x
O=C(CCn1cnc2ccccc2c1=O)Nc1ccc(Cl)c(Cl)c1	0.6	-1.5	-1.6	-99.6	-6.6	8.0
COc1ccc(C2Nc3ccccc3C(=O)N2c2ccccc2)cc1CSc1ccccn1 (stereo not drawn)	7.7	x	-1.2	x	x	x
CCOC(=O)c1sc2nc(-c3ccccc3)ccc2c1N	13.8	x	3.4	x	x	x
O=C(Nc1nc2c(s1)CN(Cc1ccccc1)CC2)c1cccc(S(=O)(=O)N2CCc3ccccc32)c1	16.6	-5.8	0.0	34.2	-1.3	121.9*[fluorescence artefact?]
Cc1cccc(-n2ccnc2SCC(=O)Nc2nnc(C)s2)c1	1.4	2.3	-2.5	11.5	-6.1	7.0
COc1ccc(NS(=O)(=O)c2cccc(Cl)c2)cc1S(=O)(=O)N1CCCCC1	0.7	x	-0.1	x	x	x
SMILES	GALR2 blocker	EphB4 antag	GALR2 ag	S1P2 antag	S1P2 ag	HIV Rev-RRE inh
CN(C)CC(C(=O)c1ccccc1)c1ccccc1 (stereo not drawn)	41.9*	x	-0.6	x	x	x
O=C(Nc1c2c(nc3ccccc13)CCCC2)c1cccc([N+](=O)[O-])c1	8.6	x	-2.4	x	x	x
CC(C)(C)CC(C)(C)NC(=S)Nc1ccc2nc(-c3ccccn3)c(-c3ccccn3)nc2c1	1.7	-1.6	-0.2	27.4	-8.5	76.2*
Cc1cc(C)c2cc3c(N)c(C(=O)N4CCc5ccccc5C4)sc3nc2c1	8.1	3.2	-0.9	9.6	-5.0	71.7*
O=C(Nc1cccc(C(F)(F)F)c1)C(Sc1cccc[n+]1[O-])c1ccccc1 (stereo not drawn)	-1.4	x	-0.8	x	x	x
Nc1nc(Br)c2c(F)cccc2c1-c1ccc(F)cc1	4.7	-3.9	7.3	-11.5	22.5*	9.9
COc1ccc(/C=N/NC(=O)c2ccc(Cn3cc([N+](=O)[O-])cn3)o2)cc1O	-4.8	4.9	-0.8	-5.1	-6.8	7.2

Screening data (PubChem BioAssay)
